Where “and” joins values, the source holds several entries; their conditions need not be identical. Identical values can stand only once.
Test system: HEK-293T
Assay: Multiplex assay against HEK293T;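 as to Population Tubulin-Different-Phenotype (%): share of the cells with healthy nuclei that show this phenotype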
Assay type: toxicity, cell-based
Settings: human
Method in brief: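 Values for tubulin, mitochondrial-mass and membrane-permeability phenotypes are per cents of cells with healthy nuclei. These cells were identified by CellPathfinder machine-learning gating of live cells that had been stained at seeding with Hoechst33342, BioTracker Green Microtubule Cytoskeleton Dye, MitoTracker Red and Annexin V Alexa Fluor 680 and imaged on a CQ1 microscope at 37°C and 5% CO2 after compound addition. The gating first set Hoechst high-intensity objects apart from normal cells, then split normal cells into healthy, pyknosed or fragmented nuclei, and pyknosed cells into mitotic or apoptotic.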

[1] = 12 h, 1 µM, compound concentration 1 uM, replicate 1
[2] = 12 h, 1 µM, compound concentration 1 uM, replicate 2
[3] = 12 h, 10 µM, compound concentration 10 uM, replicate 1
[4] = 12 h, 10 µM, compound concentration 10 uM, replicate 2
[5] = 24 h, 1 µM, compound concentration 1 uM, replicate 1
[6] = 24 h, 1 µM, compound concentration 1 uM, replicate 2
[7] = 24 h, 10 µM, compound concentration 10 uM, replicate 1
[8] = 24 h, 10 µM, compound concentration 10 uM, replicate 2
[9] = 48 h, 10 µM, compound concentration 10 uM, replicate 1
[10] = 48 h, 10 µM, compound concentration 10 uM, replicate 2

Q: How did the “Population Apoptotic (%)” value [1] turn out when `CCOC(=O)Nc1cc(-c2ccc(C)c(NS(C)(=O)=O)c2)nn2c(C)nnc12` was run?
A: Its value is 18%.

Q: And the “Population Fragmented Nuclei (%)” value [1]?
A: The value was 13%.

Q: And the “Population Healthy Nuclei (%)” value [1]?
A: The value was 68%.

Q: What about the “Population Hoechst High Intensity Objects (%)” value [1] of the same compound?
A: The value was 9%.

Q: And the “Population Membrane Permeable-Phenotype (%)” value [1]?
A: Its value is 3%.

Q: And the “Population Mitochondria Different-Phenotype (%)” value [1]?
A: The value was 3%.

Q: What about the “Population Mitotic Cells (%)” value [1] of the same compound?
A: The value was 81%.

Q: What about the “Population Normal (%)” value [1] of the same compound?
A: The value was 90%.

Q: What about the “Population Pyknosed Nuclei (%)” value [1] of the same compound?
A: The value was 17%.

Q: And the “Population Tubulin-Different-Phenotype (%)” value [1]?
A: Its value is 2%.

Q: And the “Total Cell Count” value [1]?
A: Its value is 561.

Q: And the “Population Apoptotic (%)” value [2]?
A: The value was 12%.

Q: And the “Population Fragmented Nuclei (%)” value [2]?
A: Its value is 10%.

Q: What about the “Population Healthy Nuclei (%)” value [2] of the same compound?
A: Its value is 87%.

Q: And the “Population Hoechst High Intensity Objects (%)” value [2]?
A: Its value is 2%.

Q: What about the “Population Membrane Permeable-Phenotype (%)” value [2] of the same compound?
A: The value was 0%.

Q: And the “Population Mitochondria Different-Phenotype (%)” value [2]?
A: The value was 6%.

Q: What about the “Population Mitotic Cells (%)” value [2] of the same compound?
A: The value was 87%.

Q: What about the “Population Normal (%)” value [2] of the same compound?
A: The value was 97%.

Q: What about the “Population Pyknosed Nuclei (%)” value [2] of the same compound?
A: Its value is 2%.

Q: And the “Population Tubulin-Different-Phenotype (%)” value [2]?
A: Its value is 0%.

Q: And the “Total Cell Count” value [2]?
A: The value was 1857.

Q: What about the “Population Apoptotic (%)” value [3] of the same compound?
A: Its value is 44% and 28%.

Q: What about the “Population Fragmented Nuclei (%)” value [3] of the same compound?
A: Its value is 19% and 8%.

Q: What about the “Population Hoechst High Intensity Objects (%)” value [3] of the same compound?
A: The value was 12% and 6%.

Q: And the “Population Membrane Permeable-Phenotype (%)” value [3]?
A: Its value is 0% and 2%.

Q: And the “Population Mitotic Cells (%)” value [3]?
A: Its value is 55% and 71%.

Q: And the “Population Normal (%)” value [3]?
A: Its value is 88% and 93%.

Q: And the “Total Cell Count” value [3]?
A: Its value is 275 and 719.

Q: And the “Population Apoptotic (%)” value [4]?
A: The value was 4% and 3%.

Q: What about the “Population Fragmented Nuclei (%)” value [4] of the same compound?
A: Its value is 16%.

Q: And the “Population Healthy Nuclei (%)” value [4]?
A: The value was 79% and 50%.

Q: What about the “Population Hoechst High Intensity Objects (%)” value [4] of the same compound?
A: The value was 3% and 4%.

Q: And the “Population Mitochondria Different-Phenotype (%)” value [4]?
A: Its value is 6% and 8%.

Q: And the “Population Mitotic Cells (%)” value [4]?
A: Its value is 95% and 96%.

Q: What about the “Population Normal (%)” value [4] of the same compound?
A: Its value is 96% and 95%.

Q: What about the “Population Tubulin-Different-Phenotype (%)” value [4] of the same compound?
A: The value was 1%.

Q: What about the “Population Apoptotic (%)” value [5] of the same compound?
A: The value was 13%.

Q: And the “Population Fragmented Nuclei (%)” value [5]?
A: Its value is 11%.

Q: What about the “Population Healthy Nuclei (%)” value [5] of the same compound?
A: Its value is 78%.

Q: And the “Population Hoechst High Intensity Objects (%)” value [5]?
A: The value was 7%.

Q: And the “Population Membrane Permeable-Phenotype (%)” value [5]?
A: Its value is 4%.

Q: And the “Population Mitochondria Different-Phenotype (%)” value [5]?
A: The value was 2%.

Q: What about the “Population Mitotic Cells (%)” value [5] of the same compound?
A: Its value is 86%.

Q: What about the “Population Normal (%)” value [5] of the same compound?
A: The value was 92%.

Q: And the “Population Pyknosed Nuclei (%)” value [5]?
A: The value was 9%.

Q: And the “Population Tubulin-Different-Phenotype (%)” value [5]?
A: Its value is 0%.

Q: And the “Total Cell Count” value [5]?
A: The value was 702.

Q: And the “Population Apoptotic (%)” value [6]?
A: The value was 6%.

Q: What about the “Population Fragmented Nuclei (%)” value [6] of the same compound?
A: Its value is 32%.

Q: What about the “Population Healthy Nuclei (%)” value [6] of the same compound?
A: The value was 65%.

Q: What about the “Population Hoechst High Intensity Objects (%)” value [6] of the same compound?
A: Its value is 4%.

Q: And the “Population Membrane Permeable-Phenotype (%)” value [6]?
A: The value was 0%.

Q: And the “Population Mitochondria Different-Phenotype (%)” value [6]?
A: Its value is 1%.

Q: What about the “Population Mitotic Cells (%)” value [6] of the same compound?
A: Its value is 93%.

Q: What about the “Population Normal (%)” value [6] of the same compound?
A: The value was 95%.

Q: What about the “Population Pyknosed Nuclei (%)” value [6] of the same compound?
A: The value was 2%.

Q: And the “Total Cell Count” value [6]?
A: Its value is 3024.

Q: And the “Population Apoptotic (%)” value [7]?
A: Its value is 42% and 17%.

Q: And the “Population Fragmented Nuclei (%)” value [7]?
A: Its value is 16% and 17%.

Q: And the “Population Healthy Nuclei (%)” value [7]?
A: Its value is 34% and 77%.

Q: And the “Population Hoechst High Intensity Objects (%)” value [7]?
A: Its value is 9% and 6%.

Q: What about the “Population Membrane Permeable-Phenotype (%)” value [7] of the same compound?
A: Its value is 1% and 6%.

Q: And the “Population Mitotic Cells (%)” value [7]?
A: Its value is 57% and 82%.

Q: What about the “Population Normal (%)” value [7] of the same compound?
A: The value was 90% and 93%.

Q: And the “Population Tubulin-Different-Phenotype (%)” value [7]?
A: The value was 1% and 2%.

Q: And the “Population Healthy Nuclei (%)” value [8]?
A: Its value is 68% and 53%.

Q: What about the “Population Hoechst High Intensity Objects (%)” value [8] of the same compound?
A: Its value is 2% and 5%.

Q: What about the “Population Mitochondria Different-Phenotype (%)” value [8] of the same compound?
A: The value was 1%.

Q: What about the “Population Mitotic Cells (%)” value [8] of the same compound?
A: Its value is 98% and 95%.

Q: What about the “Population Normal (%)” value [8] of the same compound?
A: The value was 97% and 94%.

Q: What about the “Population Apoptotic (%)” value [9] of the same compound?
A: The value was 38%.

Q: And the “Population Fragmented Nuclei (%)” value [9]?
A: The value was 19%.

Q: And the “Population Healthy Nuclei (%)” value [9]?
A: The value was 48%.

Q: And the “Population Hoechst High Intensity Objects (%)” value [9]?
A: The value was 11%.

Q: What about the “Population Membrane Permeable-Phenotype (%)” value [9] of the same compound?
A: Its value is 1%.

Q: What about the “Population Mitochondria Different-Phenotype (%)” value [9] of the same compound?
A: The value was 4%.

Q: And the “Population Mitotic Cells (%)” value [9]?
A: Its value is 61%.

Q: What about the “Population Normal (%)” value [9] of the same compound?
A: The value was 88%.

Q: And the “Population Pyknosed Nuclei (%)” value [9]?
A: Its value is 32%.

Q: And the “Population Tubulin-Different-Phenotype (%)” value [9]?
A: Its value is 1%.

Q: And the “Total Cell Count” value [9]?
A: The value was 380.

Q: What about the “Population Apoptotic (%)” value [10] of the same compound?
A: The value was 4%.

Q: What about the “Population Fragmented Nuclei (%)” value [10] of the same compound?
A: Its value is 9%.

Q: What about the “Population Healthy Nuclei (%)” value [10] of the same compound?
A: The value was 83%.

Q: What about the “Population Hoechst High Intensity Objects (%)” value [10] of the same compound?
A: Its value is 2%.

Q: And the “Population Mitochondria Different-Phenotype (%)” value [10]?
A: The value was 0%.

Q: What about the “Population Mitotic Cells (%)” value [10] of the same compound?
A: The value was 95%.

Q: What about the “Population Normal (%)” value [10] of the same compound?
A: The value was 97%.

Q: And the “Population Pyknosed Nuclei (%)” value [10]?
A: The value was 7%.

Q: And the “Population Tubulin-Different-Phenotype (%)” value [10]?
A: Its value is 0%.

Q: What about the “Total Cell Count” value [10] of the same compound?
A: Its value is 566.

From ChEMBL document CHEMBL4689842, “EUbOPEN Chemogenomics Library wave 1” (2021)
